SMILES strings stand for the structures. Values after ≈ are worked out from the molar mass of the structure shown. Bounds are passed on as bounds.

Data set [1] can be described thus: Kinetic aqueous solubility of compound in phosphate buffer at pH 7.4 incubated for 1 hrs by CLND assay. It is filed as physicochemical. The note with it: read-out: Kinetic_solubility.
Data set [2] can be described thus: Cytotoxicity against human HepG2 cells assessed as cell growth inhibition incubated for 48 hrs by CellTiter-Glo reagent based analysis. It is filed as toxicity. Summed up: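 HepG2 cells kept in Eagle's MEM with 10% heat-inactivated FBS, 1% NEAA and penicillin/streptomycin, seeded at ~3000 cells/well onto pre-dispensed compound. Incubation was 48 h at 37 °C, 5% CO2. Plates were equilibrated to room temperature, CellTiter-Glo was added, and ATP luminescence was read after 10 min as the viability read-out.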
(Cellular ATP, detected with luciferase, serves as a proxy for viable cell number.)

Data set [3] concerns Mycobacterium tuberculosis. Briefly: Antimycobacterial activity against Mycobacterium tuberculosis H37Rv ATCC 25618 assessed as inhibition of microbial growth incubated for 6 days by resazurin based assay. The format is functional. The settings on record: H37Rv ATCC 25618, 144 h, time 6 day. Summed up: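 Ten two-fold dilutions made in neat DMSO, tested in Middlebrook 7H9 with the H37Rv inoculum. Controls: isoniazid from 4 μg/ml as positive control; rifampicin 1 μM as no-growth control. Plates sat sealed at 37 °C without shaking for 6 days.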
A general note: Resazurin is reduced to fluorescent resorufin, in cell work by metabolically active cells.

Data set [4] in a line: Chromatographic hydrophobicity index, log D of the compound in phosphate buffer at pH 7.4 by UV-HPLC analysis. The format is physicochemical.
A short description of data set [5]: Artificial membrane permeability of the compound incubated for 3 hrs by HPLC analysis. The settings on record: PAMPA, read-out: permeability. It is filed as ADME. In general terms: In PAMPA a lipid-coated filter parts donor from acceptor wells.

`COc1ccc2nc(C)cc(NC(=O)C(=O)Nc3cc(C)cc(C)c3)c2c1`: in data set [1], the solubility kinetic at 1 h is 10 µM (≈ 3.63 µg/mL). In addition, the IC50 at 48 h in data set [2] is greater than 100 µM. In addition, the MIC in data set [3] was greater than 125 µM. Also, the chromatographic logD in data set [4] was found to be 6.47.

For `COc1cc2nc(C)cc(OCC(=O)Nc3cc(C)cc(C)c3)c2cc1OC`, the IC50 at 48 h in data set [2] amounted to 10 µM. Moreover, the Papp at 3 h in data set [5] was found to be 60.5 ×10⁻⁶ cm/s. Further, the minimal inhibitory concentration (MIC) in data set [3] was greater than 250 µM. The compound also returned a chromatographic logD in data set [4] of 4.84.

Regarding `COc1ccc2nc(C)c(NC(=O)C(=O)Nc3cc(C)cc(C)c3)c(O)c2c1`, the solubility kinetic at 1 h in data set [1] stood at 10 µM (≈ 3.79 µg/mL). Moreover, in data set [2], the half-inhibitory concentration (IC50) at 48 h was greater than 100 µM. Also, in data set [3], the MIC was greater than 125 µM. Besides, the chromatographic logD in data set [4] came to 3.76.

Turning to `COc1ccc2nc(C)cc(OCc3nc4ccccc4[nH]3)c2c1`, in data set [1], the solubility kinetic at 1 h came out at 13 µM (≈ 4.15 µg/mL). For the same compound, the half-maximal inhibitory concentration (IC50) at 48 h in data set [2] was greater than 100 µM. Further, the MIC in data set [3] turned out to be 16 µM. Further, in data set [4], the chromatographic logD stood at 3.59.

Turning to `COc1ccc2nc(C)cc(OCC(=O)Nc3ccc(Cl)c(C(F)(F)F)c3)c2c1`, the solubility kinetic at 1 h in data set [1] was determined as 17 µM (≈ 7.22 µg/mL). In data set [2], the IC50 at 48 h amounted to 79.4 µM. Moreover, the MIC in data set [3] was found to be 47 µM. For the same compound, the chromatographic logD in data set [4] turned out to be 6.22.

With `Cc1cc(C)cc(NC(=O)COc2cc(C)nc3ccc(C(F)(F)F)cc23)c1`, the solubility kinetic at 1 h in data set [1] amounted to 10 µM (≈ 3.88 µg/mL). In addition, the concentration for half-maximal inhibition (IC50) at 48 h in data set [2] was greater than 100 µM. Also, the Papp at 3 h in data set [5] is less than 3 ×10⁻⁶ cm/s. Also, in data set [3], the MIC is greater than 250 µM. In data set [4], the chromatographic logD is 6.67.

Consider `COc1ccc2nc(C)cc(OCC(=O)Nc3ccc(Br)c(C)c3)c2c1`, for which the solubility kinetic at 1 h in data set [1] was less than 1 µM. Moreover, the half-inhibitory concentration (IC50) at 48 h in data set [2] worked out at 15.8 µM. The MIC in data set [3] was 3.9 µM. The same compound had a chromatographic logD in data set [4] of 5.95.

As to `Cc1cc(C)cc(NC(=O)COc2cc(C)nc3ccc(OC(F)(F)F)cc23)c1`, in data set [2], the half-maximal inhibitory concentration (IC50) at 48 h is greater than 100 µM. The Papp at 3 h in data set [5] was less than 3 ×10⁻⁶ cm/s. Moreover, the minimum inhibitory concentration (MIC) in data set [3] is greater than 250 µM. The chromatographic logD in data set [4] came to 6.79.

In the case of `Cc1cc(C)cc(NC(=O)COc2cc(C)nc3ccc(F)cc23)c1`, the solubility kinetic at 1 h in data set [1] was found to be 28 µM (≈ 9.47 µg/mL). Further, the IC50 at 48 h in data set [2] was 63.1 µM. Also, the Papp at 3 h in data set [5] came out at 31 ×10⁻⁶ cm/s. The MIC in data set [3] was 15.6 µM. Besides, the chromatographic logD in data set [4] is 5.79.

With `COc1ccc2c(OCC(=O)Nc3cc(C)cc(C)c3)cc(C)nc2c1`, in data set [2], the half-inhibitory concentration (IC50) at 48 h came out at 50.1 µM. Besides, the MIC in data set [3] is greater than 250 µM. The compound also returned a chromatographic logD in data set [4] of 5.59.

For the compound `CSc1ccc2nc(C)cc(OCC(=O)Nc3cc(C)cc(C)c3)c2c1`, the solubility kinetic at 1 h in data set [1] stood at 3 µM (≈ 1.1 µg/mL). Moreover, the half-maximal inhibitory concentration (IC50) at 48 h in data set [2] was greater than 100 µM. The minimal inhibitory concentration (MIC) in data set [3] was greater than 125 µM. Moreover, in data set [4], the chromatographic logD was determined as 6.42.

As for `CCCc1cc(OCC(=O)Nc2cc(C)cc(C)c2)c2cc(OC)ccc2n1`, in data set [1], the solubility kinetic at 1 h worked out at 12 µM (≈ 4.54 µg/mL). Besides, the IC50 at 48 h in data set [2] is 12.6 µM. For the same compound, in data set [3], the MIC was greater than 250 µM. Besides, the chromatographic logD in data set [4] stood at 6.44.

For `COc1ccc2nc(C)cc(OCC(=O)Nc3cc(OC)c(Cl)cc3OC)c2c1`, the solubility kinetic at 1 h in data set [1] is 3 µM (≈ 1.25 µg/mL). In data set [2], the IC50 at 48 h was greater than 100 µM. The MIC in data set [3] is greater than 125 µM. The chromatographic logD in data set [4] is 5.8.

Consider `Cc1cc(C)cc(NC(=O)COc2cc(C)nc3ccccc23)c1`, for which, in data set [1], the solubility kinetic at 1 h was found to be 55 µM (≈ 17.6 µg/mL). In data set [2], the IC50 at 48 h was greater than 100 µM. The Papp at 3 h in data set [5] amounted to 37 ×10⁻⁶ cm/s. Besides, the MIC in data set [3] came to 24 µM. The chromatographic logD in data set [4] is 5.39.

On to `COc1ccc2nc(C)c3nc(C(=S)Nc4cc(C)cc(C)c4)sc3c2c1`, for which, in data set [1], the solubility kinetic at 1 h is 35 µM (≈ 13.8 µg/mL). The concentration for half-maximal inhibition (IC50) at 48 h in data set [2] is greater than 100 µM. Moreover, in data set [5], the Papp at 3 h is less than 3 ×10⁻⁶ cm/s. Also, the MIC in data set [3] is greater than 125 µM.

With `CCOc1ccc2nc(C)cc(OCC(=O)Nc3cc(C)cc(C)c3)c2c1`, in data set [2], the IC50 at 48 h was greater than 100 µM. The Papp at 3 h in data set [5] was less than 3 ×10⁻⁶ cm/s. In addition, the MIC in data set [3] was greater than 250 µM. Besides, in data set [4], the chromatographic logD is 5.98.

On to `Cc1cc(C)cc(NC(=O)COc2cc(C)nc3ccc(Cl)cc23)c1`, for which, in data set [1], the solubility kinetic at 1 h came out at 8 µM (≈ 2.84 µg/mL). For the same compound, in data set [2], the IC50 at 48 h is greater than 100 µM. Further, the minimal inhibitory concentration (MIC) in data set [3] worked out at 40 µM. In addition, the chromatographic logD in data set [4] was 6.38.

Broadly, the IC50 is the concentration that gives 50% inhibition. As usually defined, the MIC is the lowest concentration found to suppress growth. In general, chromatographic logD refers to lipophilicity estimated from chromatographic retention. A lower chromatographic logD goes with a more hydrophilic compound.
